Published values of several laboratories.
Protocols differ between the studies behind these lines.
Target: RAC-gamma serine/threonine-protein kinase (AKT3, Homo sapiens, UniProt Q9Y243)

c1cnn2ncc(-c3ccnc(N4CCC45COC5)n3)c2c1
remaining binding (binding; 1 µM): 86%

C[C@@H]1CN(c2cc(-c3n[nH]c4ccc(OC5(C)CC5)cc34)ncn2)C[C@H](C)O1
remaining binding (cell-free assay; competition with immobilised ligand; 0.1 µM): 86%

O=C(Nc1c[nH]nc1C(=O)NC1CCNCC1)c1cc(F)cc(F)c1
remaining binding (binding; competition with immobilised ligand; 1 µM): 100%

c1cncc(-c2cccc(Nc3nccc(NC4CCCCC4)n3)c2)c1
remaining binding (binding; competition with immobilised ligand; 10 µM): 69%

CN(C)c1nccc(-c2cnn3ncccc23)n1
remaining binding (binding; 1 µM): 100%

CCC(=O)N[C@H]1CC[C@@H](C(=O)N(C)c2ccc(-c3nc4ccccc4o3)cc2)C1
remaining binding (cell-free assay; competition with immobilised ligand; 1 µM): 100%

CNC(=O)[C@@H]1CC[C@@H](n2c(-c3ccc4cnccc4c3)nc3ccc(C(=O)NCc4cccc(C(N)=O)c4)cc32)C1
remaining binding (binding; competition with immobilised ligand; 1 µM): 100%

Nc1ncc2c(n1)-c1c([nH]c3ccc(C#CC4CC4)cc13)CCCC2
remaining binding (binding; competition with immobilised ligand; 1 µM): 69%

COc1ncc2cc3ccccc3nc2c1C#N
remaining binding (cell-free assay; competition with immobilised ligand; 5 µM): 100%

CN(C)c1nccc(-c2cnc3ncccn23)n1
remaining binding (binding; 1 µM): 91%

O=C(NCCCN1CCOCC1)c1ccc(Nc2ncc(Cl)c(-c3ccc(Cl)s3)n2)cc1
remaining binding (binding; competition with immobilised ligand; 1 µM): 100%

NS(=O)(=O)c1cc(NC(=O)C2(c3ccccc3Cl)CC2)ccc1Oc1cccc(Cl)c1
remaining binding (cell-free assay; competition with immobilised ligand; 1 µM): 79%

C[C@H]1CCN(c2nccc(-c3cnn4ncccc34)n2)C1
remaining binding (binding; 1 µM): 99%

O=C1NC(c2ccccn2)Sc2ccccc21 (stereo not drawn)
remaining binding (cell-free assay; competition with immobilised ligand; 1 µM): 100%

O=C(NCCCN1CCOCC1)c1ccc(Nc2nccc(-c3cc4ccccc4s3)n2)cc1
remaining binding (binding; competition with immobilised ligand; 1 µM): 100%

N[C@@H]1CCN(c2nccc(-c3cnn4ncccc34)n2)C1
remaining binding (binding; 1 µM): 95%

CCCOc1ccc([C@H]2[C@H](C(=O)O)[C@@H](c3ccc4c(c3)OCO4)CN2CC(=O)Nc2c(CC)cccc2CC)cc1
remaining binding (cell-free assay; competition with immobilised ligand; 1 µM): 82%

O=C(c1ccc(Nc2ncc(Cl)c(-c3ccc(Cl)s3)n2)cc1)N1CCC(N2CCCC2)CC1
remaining binding (binding; competition with immobilised ligand; 1 µM): 100%

C[C@@H](c1ccc(-n2cnc3c(N)ncnc32)cc1)N1CCc2nn(C)c(Cc3ccccc3)c2C1=O
remaining binding (binding; competition with immobilised ligand; 0.1 µM): 62%

Cc1nc(C2CCN(C(=O)c3ccc(OC(F)(F)F)cc3N)CC2)c2ncc(N3CCN(C)CC3)cc2n1
remaining binding (cell-free assay; competition with immobilised ligand; 1 µM): 95%

F[C@@H]1CCN(c2nccc(-c3cnn4ncccc34)n2)C1
remaining binding (binding; 1 µM): 93%
